Experimental data of several laboratories.
Target: Leukocyte tyrosine kinase receptor (LTK, Homo sapiens, UniProt P29376)

`CN(C)c1nccc(-c2cnn3ncccc23)n1` gave a remaining binding of 92% (binding; 1 µM).
For `C=CC(=O)N1CCC(C(=O)NCC(=O)N2CCN(c3nc(-c4cnc(N)nc4C(F)F)nc(N4CCOCC4)n3)CC2)CC1`, the remaining binding was 100% (binding, competition with immobilised ligand; 1 µM).
The remaining binding of `CC(=O)C1=C(C)N(c2cccc(C(F)(F)F)c2)C(=O)N[C@@H]1c1ccc(C#N)nc1` is reported as 92.6% (cell-free assay, competition with immobilised ligand; 1 µM).
The remaining binding of `Cc1cnn2ncc(-c3ccnc(N(C)C)n3)c2c1` is reported as 98% (binding; 1 µM).
`C[C@@H]1CN(c2cc(-c3n[nH]c4ccc(OC5(C)CC5)cc34)ncn2)C[C@H](C)O1` has a remaining binding of 84% (cell-free assay, competition with immobilised ligand; 0.1 µM).
`O=C(NCCCN1CCOCC1)c1ccc(Nc2nccc(-c3cc4ccccc4s3)n2)cc1` has a remaining binding of 100% (binding, competition with immobilised ligand; 1 µM).
The remaining binding of `COc1cnc(Nc2cccc(S(N)(=O)=O)c2)nc1N1CCN(c2ccccc2)C(=O)C1` is reported as 91% (binding, competition with immobilised ligand; 1 µM).
For `CN(CCCC(F)(F)F)c1nccc(-c2cnn3ncccc23)n1`, the remaining binding was 96% (binding; 1 µM).
With `CS(=O)(=O)N1CCCC(NC(=O)[C@H](CCC2CCCCC2)NC(=O)c2ccc(CNc3ncnc4c3nnn4-c3ccccc3)cc2)C1` (stereo partly shown) the remaining binding was 100% (cell-free assay, competition with immobilised ligand; 0.1 µM).
The remaining binding of `F[C@@H]1CCN(c2nccc(-c3cnn4ncccc34)n2)C1` is reported as 92% (binding; 1 µM).
For `COc1ccc2cc(OCC3(C(=O)O)CN(C(=O)c4ccc(F)cc4)C3)ccc2c1`, the remaining binding was 100% (cell-free assay, competition with immobilised ligand; 1 µM).
With `c1cncc(-c2cccc(Nc3nccc(NC4CCCCC4)n3)c2)c1` the remaining binding was 68% (binding, competition with immobilised ligand; 10 µM).
`N[C@@H]1CCN(c2nccc(-c3cnn4ncccc34)n2)C1` gave a remaining binding of 100% (binding; 1 µM).
With `COc1ncc2cc3ccccc3nc2c1C#N` the remaining binding was 100% (cell-free assay, competition with immobilised ligand; 5 µM).
For `O=C(c1ccc(Nc2nccc(-c3cc4ccccc4s3)n2)cc1)N1CCC(N2CCCC2)CC1`, the remaining binding was 100% (binding, competition with immobilised ligand; 1 µM).
For `C[C@@H]1CCN(c2nccc(-c3cnn4ncccc34)n2)C1`, the remaining binding was 93% (binding; 1 µM).
`O=C(c1ccc(Nc2ncc(Cl)c(-c3ccc(Cl)s3)n2)cc1)N1CCC(N2CCCC2)CC1` gave a remaining binding of 90% (binding, competition with immobilised ligand; 1 µM).
With `C[C@@H](c1ccc(-n2cnc3c(N)ncnc32)cc1)N1CCc2nn(C)c(Cc3ccccc3)c2C1=O` the remaining binding was 87% (binding, competition with immobilised ligand; 0.1 µM).
`CCCOc1ccc([C@@H]2[C@@H](C(=O)O)[C@H](c3ccc4c(c3)OCO4)CN2CC(=O)Nc2c(CC)cccc2CC)cc1` has a remaining binding of 100% (cell-free assay, competition with immobilised ligand; 1 µM).
`Nc1ncc2c(n1)-c1c([nH]c3ccc(C#CC4CC4)cc13)CCCC2` has a remaining binding of 100% (binding, competition with immobilised ligand; 1 µM).
`Cc1nc(Cc2cccc(C(F)(F)F)c2)sc1-c1ccc(C(N)=O)nc1` gave a remaining binding of 100% (cell-free assay, competition with immobilised ligand; 1 µM).
For `O=C(Nc1c[nH]nc1C(=O)NC1CCNCC1)c1cc(F)cc(F)c1`, the remaining binding was 74% (binding, competition with immobilised ligand; 1 µM).
